Compound activity from PubChem BioAssay.
Diaphorase inh = counter-screen for diaphorase-based assays: diaphorase inhibitors and chemical oxidizers | diaphorase resazurin-to-resorufin fluorescence, NADH, 16 min; bacterial (C. kluyveri) enzyme, not human | inhibition, % at 20 µM | 190,000 tested, 0.69% active | AID 1217;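 active = primary screen inhibition at 20 µM above a set limit, cut at about 50% in these data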
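material = Clostridium kluyveri diaphorase enzyme | amount = 0.14 U/mL diaphorase, enzyme working solution | schedule = incubation 16 min, room temperature | detection = fluorescence of resorufin formed from resazurin, Ex 544/Em 590 nm | benchmarks = positive control minus NADH, DMSO neutral control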
Diaph act CS = diaphorase activation or chemical reduction counter-screen. 190,000 tested, 0.005% active. activation factor at 20 µM. AID 1229. Diaphorase/resazurin coupled assay, resorufin fluorescence, 16 min; active compounds read high; 1 = vehicle wells, 0 = NADH-free wells;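 active = diaphorase activity raised at least twofold by the compound at 20 µM; inactive = activation factor below 2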
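test system = bacterial diaphorase enzyme (C. kluyveri) | quantity = enzyme 0.07 U/mL final | reagent = NADH substrate 0.114 mM plus resazurin dye 0.1 mM, final | incubation = 16 min enzyme reaction, ambient temperature | buffer or medium = HEPES pH 7.4 buffer with MgCl2 and Tween 20 | signal = fluorescence of resorufin, 544 nm excitation, 590 nm emission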
PMI act = increases human mannose-6-phosphate isomerase activity. P34949. purified human PMI, coupled resazurin fluorescence, 20 min; active compounds read high; 1 = vehicle control, 0 substrate-free wells. activation factor at 20 µM. 190,000 tested, 0.005% active;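 active = activation factor of 2 or more at 20 µM, relative to plate controls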
Target sequence (P34949 whole entry, looked up): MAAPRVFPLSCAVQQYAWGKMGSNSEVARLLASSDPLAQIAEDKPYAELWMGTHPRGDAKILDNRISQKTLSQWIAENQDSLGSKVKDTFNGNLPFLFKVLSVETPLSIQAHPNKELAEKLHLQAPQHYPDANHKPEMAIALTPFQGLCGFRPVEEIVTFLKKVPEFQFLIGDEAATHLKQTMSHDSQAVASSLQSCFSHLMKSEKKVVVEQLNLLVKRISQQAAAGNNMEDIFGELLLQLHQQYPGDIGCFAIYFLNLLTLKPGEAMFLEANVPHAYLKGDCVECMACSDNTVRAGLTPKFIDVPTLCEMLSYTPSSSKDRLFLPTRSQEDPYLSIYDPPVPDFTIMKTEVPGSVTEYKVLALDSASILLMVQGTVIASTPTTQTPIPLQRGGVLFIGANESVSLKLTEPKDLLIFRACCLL
G6PDH CS = L. mesenteroides G6PDH inhibition counter-screen; Purified L. mesenteroides G6PDH, diaphorase/resazurin coupled fluorescence, 45 min; inhibition, % at 5 µM; 200,000 tested, 0.12% active; in the data active = inhibition above about 50%
PMI act satM6P = activators of human phosphomannose isomerase at near-saturating mannose 6-phosphate; P34949; coupled PMI enzyme assay, resazurin fluorescence, 20 min; active compounds read high; 1 = untreated enzyme, 0 = substrate-free blank; activation factor at 20 µM; 190,000 tested, 0.34% active; AID 1216;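 active = activation factor of 2 or more at 20 µM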
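assay system = human phosphomannose isomerase with PGI, G6PDH, diaphorase coupling enzymes | quantity = 15 ng/mL PMI | incubation = enzyme reaction with compound 20 min at room temperature | medium = HEPES pH 7.4 buffer with MgCl2 and Tween-20 | compound dosing = one concentration, 20 µM, in 1% DMSO | measured by = Diaphorase-driven resazurin-to-resorufin fluorescence, excitation 544, emission 590 nm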
Large screens that a line does not name were inactive. The list is not random: actives were taken first. Their share in the collection is about 1.1%.

COC(=O)[C@H]1C[C@@H]1[C@H](NC(=O)c1ccccc1)c1ccccc1	none
Cc1ccc(NCN2C(=O)C3C4C=CC(C4)C3C2=O)cc1 (stereo not drawn)	none
CC#C[C@]1(O)CC[C@H]2[C@@H]3CCC4=CC(=O)CCC4=C3[C@@H](c3ccc(N(C)C)cc3)C[C@@]21C	none
CC(N1CCOC1=O)S(=O)(=O)c1ccccc1 (stereo not drawn)	PMI act satM6P 2
C(=C\c1ccco1)/C1=NN(c2ccccc2)C(c2ccco2)C1 (stereo not drawn)	PMI act satM6P 2.2
COc1ccc2nc(SCC(=O)N3CCN(c4ccc(F)cc4)CC3)c(C#N)cc2c1	none
COc1ccc(C2CC(=O)N3CN(c4ccc(C)c(Cl)c4)CSC3=C2C#N)cc1OC (stereo not drawn)	Diaphorase inh 60.1
Nc1c(C(=O)NC2CC2)sc2nc3c(c(-c4ccco4)c12)CC/C3=C/c1ccco1	Diaphorase inh 87
Cc1ccc(OCC(=O)Nc2cc(S(=O)(=O)N3CCCCC3)ccc2C)c([N+](=O)[O-])n1	none
CC1CCCC/C1=N\NC(=S)Nc1cccnc1 (stereo not drawn)	none
CCOc1cc(CNCCCN2CCOCC2)cc(Br)c1OCC(=O)Nc1cccc(C(F)(F)F)c1	none
CCSc1ccc2nnc(-c3cccc(F)c3)n2n1	PMI act satM6P 2
O=C1CCN2C=Nc3cccc4ccc1c2c34	Diaphorase inh 77
Cc1nc2ccc(NC(=O)N(C(C)C)C(C)C)cc2s1	none
CCc1ccccc1N/N=C(/C)c1c(O)cc(C)oc1=O	PMI act satM6P 2.7
CN1CSC2=C(C#N)C(c3cccc(OCc4ccccc4)c3)CC(=O)N2C1 (stereo not drawn)	none
CC(=O)Nc1cc(S(=O)(=O)Nc2ccccc2C)c(C)cc1C	none
Cc1nc(NC(C)c2ccccc2)c2oc3ccccc3c2n1 (stereo not drawn)	none
CC(=O)c1ccc(N=C2SCCCN2C(=O)C2CCCC2)cc1	none
COC(=O)c1cc(O)c(OCc2ccccc2)c(O)c1	none
O=C(NCCOc1ccccc1)C(=O)NCC1CCCO1 (stereo not drawn)	none
O=C(/C=C/c1ccoc1)c1ccccc1O	none
CCc1ccc(N2CSC3=C(C#N)C(c4cccs4)CC(=O)N3C2)cc1 (stereo not drawn)	none
CC(C)CCSc1cc(NCCO)c([N+](=O)[O-])c2nonc12	Diaphorase inh 80
CCCN1CCc2c(sc(NC(=S)NC(=O)c3ccccc3)c2C#N)C1	PMI act satM6P 2
Cc1ccc(NC(=S)N/N=C2\CCCCC2C)cc1 (stereo not drawn)	PMI act satM6P 2
COc1cccc(-c2nc(SCC(=O)Nc3nc(-c4ccccc4)c(C)s3)[nH]c(=O)c2C#N)c1	Diaphorase inh 81
O=c1c2c([N+](=O)[O-])cc([N+](=O)[O-])cc2sn1-c1ccc(Br)cc1	Diaphorase inh 67
COc1ccc(NC(=O)CSc2nnc(-c3cccs3)n2C)cc1OC	none
CCSc1nnc(-c2ccccc2SC)o1	PMI act satM6P 2.1
O=C(c1c(Cl)nc2sccn12)N1CCN(c2cccc(Cl)c2)CC1	none
Cc1ccc(N2CSC3=C(C#N)C(c4cccs4)CC(=O)N3C2)cc1 (stereo not drawn)	none
CC(=O)n1cc([C@H]2C=C(C(=O)N3CCN(Cc4ccccc4)CC3)O[C@@H](OCc3ccc(CO)cc3)C2)c2ccccc21	Diaphorase inh 52
CS/C(=N\S(=O)(=O)c1cccs1)NC(=O)CSc1nc2ccccc2s1	PMI act satM6P 2.4
O=c1ccc2cc(O)c(O)cc2o1	Diaphorase inh 61.3
COc1ccc(N2CSC3=C(C#N)C(c4cc(OC)ccc4OC)CC(=O)N3C2)c(OC)c1 (stereo not drawn)	Diaphorase inh 57.1, G6PDH CS 50.1
CCOC(=O)C(=NCCCN1CCOCC1)NNc1cccc(C(F)(F)F)c1	PMI act satM6P 2.1
Cc1c(N=C2C=CC(=O)c3ccccc32)c(=O)n(-c2ccccc2)n1C	Diaphorase inh 58
Cc1noc(NS(=O)(=O)c2ccc(NC(=O)C34CC5CC(C3)CC(n3cnc(Cl)n3)(C5)C4)cc2)c1C	none
CCCCCCC1(C)NC(=S)N(c2ccccc2)N1 (stereo not drawn)	PMI act satM6P 3
COc1cccc(-c2cc(C(=O)NCC3CCCO3)c3ccccc3n2)c1 (stereo not drawn)	none
C/C(=N\NC(=O)c1ccccc1O)c1c(O)cc(C)oc1=O	none
CCOc1ccc2nc(NC(=O)CSc3nc(-c4ccccc4)c(C#N)c(=O)[nH]3)sc2c1	Diaphorase inh 59
COc1ccc(N2CSC3=C(C#N)C(c4cc(OC)c(OC)cc4OC)CC(=O)N3C2)c(OC)c1 (stereo not drawn)	Diaphorase inh 66.2
COCc1c(Br)c(C)nc(OCC(=O)N/N=C/c2cc(C)n(-c3ccc([N+](=O)[O-])cc3)c2C)c1C#N	none
c1ccc(Cc2nnc(N3CCOCC3)c3ccccc23)cc1	G6PDH CS 56.0
CCC1(c2ccc(Cl)cc2)NC(=S)N(c2ccccc2)N1 (stereo not drawn)	none
CCN(CC)CCNC(=O)CSc1c2c(nc3cc(Cl)ccc13)CCCC2	Diaphorase inh 53
O=C(COc1ccc2oc(-c3ccco3)cc(=O)c2c1)N1CCCCC1	none
O=c1[nH]c2ccccc2nc1C(Cl)c1ccccc1 (stereo not drawn)	PMI act satM6P 2.1
CCOC(=O)N1CCC(=NNS(=O)(=O)c2cccc([N+](=O)[O-])c2)CC1	PMI act satM6P 2.1
NNC(=O)CNS(=O)(=O)c1ccc([N+](=O)[O-])cc1	none
N/C(COc1ncn(-c2ccccc2)n1)=N\S(=O)(=O)c1ccc(Cl)cc1Cl	Diaphorase inh 60.9
N#CC1=C2SCN(c3ccc(F)cc3)CN2C(=O)CC1c1cccc(F)c1 (stereo not drawn)	none
CN(/N=C/c1cccnc1)c1cnc2ccccc2n1	none
C/C(CC(=O)N1CCN(C=O)CC1)=N\NC(=O)c1ccc([N+](=O)[O-])cc1	none (no result: Diaphorase inh, Diaph act CS, PMI act, PMI act satM6P)
O=C(N/N=C/c1ccncc1)C1C2CCCCCCC21 (stereo not drawn)	none
Cc1ccc(S(=O)(=O)NC(=O)CSc2nc3ccccc3s2)cc1	none
O=C1C(Nc2ccccc2)=C/C(=N/S(=O)(=O)c2cccs2)c2ccccc21	none
O=C1C2C3C=CC(C3)C2C(=O)N1CNc1ccc(O)cc1 (stereo not drawn)	Diaphorase inh 64
CNCc1ccccc1Sc1cc(O)ccc1O	G6PDH CS 58
O=C(CN1CCSC1=NCc1ccccc1)c1ccc(Cl)cc1	none
CSc1nncc(/C(C)=N\Nc2cccc(C)c2)n1	PMI act satM6P 2.4
Fc1ccc(NC(=S)Nc2ccc3nccnc3c2)cc1	Diaphorase inh 64.4
CCOC(=O)CSc1ccc(-c2nc3ccccc3[nH]2)cn1	none
C/C(=N\NC(=O)c1ccccn1)c1ccc(C(=O)O)s1	none
CSc1nncc(/C(C)=N\Nc2ccccc2)n1	none
CCOC(=O)N1CCN(S(=O)(=O)c2cc([N+](=O)[O-])ccc2C)CC1	none
COc1cc2c(C#N)c(N3CCCCC3)nc(N)c2c(N)n1	Diaphorase inh 64, G6PDH CS 51
COc1cc(/C=N/NC(=O)c2cc3ccccc3cc2O)ccc1OCCN1CCCCC1	Diaphorase inh 89.3
COc1ccc(N2CCN(c3nc(Cl)nc(Nc4ccc(F)cc4)n3)CC2)cc1	none
CC(NC(=O)C1CCN(S(=O)(=O)c2cnc[nH]2)CC1)c1ccccc1 (stereo not drawn)	none
